Reference: ChEMBL document CHEMBL1140405, “6-Acylamino-2-aminoquinolines as potent melanin-concentrating hormone 1 receptor antagonists. Identification, structure-activity relationship, and investigation of binding mode” (J Med Chem, 2005)
In brackets after ≈: the same amount, converted by molar mass.

Tests used:
[1] = molecular target: Melanin-concentrating hormone receptor 2 (Homo sapiens, UniProt Q969V1); assay: Displacement of 30 pM [125I]-MCH from human MCH2R expressed in CHO-K1 in whole-cell binding assay
[2] = molecular target: T1, 5-hydroxytryptamine receptor 2C (Homo sapiens, UniProt P28335); assay: Inhibitory concentration against human 5-hydroxytryptamine 2C receptor expressed in CHO-K1 cells using [3H]mesulergine; type: cell-based
T1 sequence (P28335 whole entry): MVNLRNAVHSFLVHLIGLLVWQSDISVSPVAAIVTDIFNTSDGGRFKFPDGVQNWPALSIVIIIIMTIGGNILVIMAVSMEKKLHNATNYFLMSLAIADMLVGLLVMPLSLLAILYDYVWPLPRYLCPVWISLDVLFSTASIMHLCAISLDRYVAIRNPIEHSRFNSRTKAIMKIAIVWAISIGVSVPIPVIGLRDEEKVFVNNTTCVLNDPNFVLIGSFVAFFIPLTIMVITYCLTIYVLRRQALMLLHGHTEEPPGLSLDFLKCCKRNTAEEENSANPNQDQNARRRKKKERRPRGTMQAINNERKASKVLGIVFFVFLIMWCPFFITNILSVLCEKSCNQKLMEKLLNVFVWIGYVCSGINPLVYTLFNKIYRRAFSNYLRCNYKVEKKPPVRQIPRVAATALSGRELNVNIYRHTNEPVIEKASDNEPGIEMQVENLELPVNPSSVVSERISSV
In short: (§1)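 SPA competition binding on purchased membranes from CHO-K1 cells expressing h5-HT2c (4 μg/well), with YSi-WGA beads (0.4 mg/well) and [3H]mesulergine tracer, across various test-compound concentrations. Buffer is 50 mM Tris pH 7.7, 50 mM MgCl2 and 0.1% pargyline. Nonspecific binding uses 1 μM cold mesulergine. IC50 is taken by nonlinear regression.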

[3] = Solubility was determined by addition of 10 mM DMSO solution of test compound to PBS (pH 7) until opalescence
[4] = molecular target: 5-hydroxytryptamine receptor 1B (Homo sapiens, UniProt P28222); assay: Inhibitory concentration against 5-hydroxytryptamine 1B receptor
[5] = molecular target: D(1A) dopamine receptor (Homo sapiens, UniProt P21728); assay: Inhibitory concentration against dopamine receptor D1
[6] = molecular target: Sodium-dependent dopamine transporter (Homo sapiens, UniProt Q01959); assay: Inhibitory concentration against dopamine transporter
[7] = molecular target: T2, Muscarinic acetylcholine receptor M2 (Homo sapiens, UniProt P08172); assay: Inhibitory concentration against muscarinic acetylcholine receptor M2
T2 sequence (P08172 whole entry): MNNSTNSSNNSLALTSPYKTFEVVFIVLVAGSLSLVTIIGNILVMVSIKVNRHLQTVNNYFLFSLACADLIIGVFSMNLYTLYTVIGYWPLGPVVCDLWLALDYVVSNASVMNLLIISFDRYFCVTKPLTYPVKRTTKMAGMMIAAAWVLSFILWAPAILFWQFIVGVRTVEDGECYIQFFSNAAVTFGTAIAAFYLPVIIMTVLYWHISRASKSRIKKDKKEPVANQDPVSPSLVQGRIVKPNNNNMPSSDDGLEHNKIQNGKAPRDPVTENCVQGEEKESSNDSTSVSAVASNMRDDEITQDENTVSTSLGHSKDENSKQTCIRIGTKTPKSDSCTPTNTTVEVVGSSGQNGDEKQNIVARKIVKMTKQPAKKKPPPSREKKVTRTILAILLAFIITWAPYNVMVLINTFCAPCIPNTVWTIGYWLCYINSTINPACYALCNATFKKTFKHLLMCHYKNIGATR

[8] = molecular target: Histamine H2 receptor (Homo sapiens, UniProt P25021); assay: Inhibitory concentration against Histamine H2 receptor
[9] = molecular target: T3, Muscarinic acetylcholine receptor M1 (Homo sapiens, UniProt P11229); assay: Inhibitory concentration against muscarinic acetylcholine receptor M1
T3 sequence (P11229 whole entry): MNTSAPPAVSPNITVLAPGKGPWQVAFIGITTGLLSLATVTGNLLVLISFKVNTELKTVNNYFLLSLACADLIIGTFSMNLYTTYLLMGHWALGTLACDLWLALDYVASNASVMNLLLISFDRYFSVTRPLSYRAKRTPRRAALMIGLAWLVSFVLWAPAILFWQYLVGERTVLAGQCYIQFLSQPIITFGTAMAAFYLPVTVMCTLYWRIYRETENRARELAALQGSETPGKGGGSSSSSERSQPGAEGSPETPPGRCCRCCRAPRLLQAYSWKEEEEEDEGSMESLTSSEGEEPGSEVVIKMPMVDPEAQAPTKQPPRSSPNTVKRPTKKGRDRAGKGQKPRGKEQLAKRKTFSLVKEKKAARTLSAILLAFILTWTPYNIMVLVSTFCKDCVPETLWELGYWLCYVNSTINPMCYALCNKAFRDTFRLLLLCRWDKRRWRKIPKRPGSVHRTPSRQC

[10] = molecular target: T4, Adrenergic receptor alpha-2 (Homo sapiens, UniProt P08913+P18825+P18089); assay: Inhibitory concentration against alpha-2 adrenergic receptor; type: protein assay
T4 sequence (P08913 whole entry): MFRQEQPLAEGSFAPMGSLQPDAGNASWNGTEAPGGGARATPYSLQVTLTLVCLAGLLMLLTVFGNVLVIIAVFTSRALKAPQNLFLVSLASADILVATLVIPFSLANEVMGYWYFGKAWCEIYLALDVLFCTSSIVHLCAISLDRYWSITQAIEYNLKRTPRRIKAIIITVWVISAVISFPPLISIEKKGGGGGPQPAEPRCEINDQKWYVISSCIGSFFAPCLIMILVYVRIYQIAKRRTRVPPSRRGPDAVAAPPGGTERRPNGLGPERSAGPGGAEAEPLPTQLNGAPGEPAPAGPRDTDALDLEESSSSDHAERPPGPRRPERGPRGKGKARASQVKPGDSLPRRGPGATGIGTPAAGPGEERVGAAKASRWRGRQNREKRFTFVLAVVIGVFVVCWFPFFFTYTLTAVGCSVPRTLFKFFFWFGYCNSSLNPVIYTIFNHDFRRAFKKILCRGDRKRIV
T4 sequence (P18825 whole entry): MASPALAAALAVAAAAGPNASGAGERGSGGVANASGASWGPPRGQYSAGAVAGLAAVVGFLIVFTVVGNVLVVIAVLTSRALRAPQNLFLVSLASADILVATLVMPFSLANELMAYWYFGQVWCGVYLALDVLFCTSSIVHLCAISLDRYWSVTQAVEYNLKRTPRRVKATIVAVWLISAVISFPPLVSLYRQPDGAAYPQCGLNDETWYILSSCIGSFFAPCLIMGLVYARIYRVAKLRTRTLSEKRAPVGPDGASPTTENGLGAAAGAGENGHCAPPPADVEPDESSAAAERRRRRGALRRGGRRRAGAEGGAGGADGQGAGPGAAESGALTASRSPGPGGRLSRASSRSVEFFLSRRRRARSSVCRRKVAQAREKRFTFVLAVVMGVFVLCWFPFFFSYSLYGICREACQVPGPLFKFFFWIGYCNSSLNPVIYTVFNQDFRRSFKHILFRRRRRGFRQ
T4 sequence (P18089 whole entry): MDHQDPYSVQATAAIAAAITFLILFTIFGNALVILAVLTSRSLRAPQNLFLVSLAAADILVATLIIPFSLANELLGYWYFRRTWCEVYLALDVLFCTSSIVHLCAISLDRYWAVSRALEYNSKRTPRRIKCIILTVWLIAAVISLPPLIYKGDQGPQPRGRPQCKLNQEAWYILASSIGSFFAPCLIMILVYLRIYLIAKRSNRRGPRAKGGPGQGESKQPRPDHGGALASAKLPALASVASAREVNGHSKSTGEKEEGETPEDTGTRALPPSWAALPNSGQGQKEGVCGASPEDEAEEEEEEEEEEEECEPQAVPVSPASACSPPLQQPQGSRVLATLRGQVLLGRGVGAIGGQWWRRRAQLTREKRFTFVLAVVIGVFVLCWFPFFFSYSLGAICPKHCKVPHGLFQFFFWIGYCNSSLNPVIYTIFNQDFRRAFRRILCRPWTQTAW

[11] = molecular target: T1, 5-hydroxytryptamine receptor 2C; assay: Inhibitory concentration against 5-hydroxytryptamine 2C receptor expressed in CHO-K1 cells using [3H]mesulergine; type: cell-based
In short: as §1

[12] = molecular target: 5-hydroxytryptamine receptor 2A (Homo sapiens, UniProt P28223); assay: Inhibitory concentration against 5-hydroxytryptamine 2A receptor
[13] = molecular target: D(3) dopamine receptor (Homo sapiens, UniProt P35462); assay: Inhibitory concentration against dopamine receptor D3
[14] = molecular target: Histamine H1 receptor (Homo sapiens, UniProt P35367); assay: Inhibitory concentration against Histamine H1 receptor
[15] = molecular target: Melanin-concentrating hormone receptor 1 (Homo sapiens, UniProt Q99705); assay: Displacement of 150p M [125I]MCH from human MCH1R expressed in CHO-K1 cells at 10 uM; type: cell-based
Chain of Melanin-concentrating hormone receptor 1 (Q99705 whole entry): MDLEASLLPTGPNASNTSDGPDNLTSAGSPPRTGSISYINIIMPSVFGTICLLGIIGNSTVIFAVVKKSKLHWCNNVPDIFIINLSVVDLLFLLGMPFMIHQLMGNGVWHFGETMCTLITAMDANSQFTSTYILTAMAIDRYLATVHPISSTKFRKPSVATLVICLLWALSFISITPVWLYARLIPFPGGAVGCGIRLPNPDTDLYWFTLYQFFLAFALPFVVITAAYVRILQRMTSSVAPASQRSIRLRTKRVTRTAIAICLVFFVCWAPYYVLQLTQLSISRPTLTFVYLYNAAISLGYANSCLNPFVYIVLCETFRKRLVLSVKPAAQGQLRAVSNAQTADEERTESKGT

Chain of Melanin-concentrating hormone receptor 2 (Q969V1 whole entry): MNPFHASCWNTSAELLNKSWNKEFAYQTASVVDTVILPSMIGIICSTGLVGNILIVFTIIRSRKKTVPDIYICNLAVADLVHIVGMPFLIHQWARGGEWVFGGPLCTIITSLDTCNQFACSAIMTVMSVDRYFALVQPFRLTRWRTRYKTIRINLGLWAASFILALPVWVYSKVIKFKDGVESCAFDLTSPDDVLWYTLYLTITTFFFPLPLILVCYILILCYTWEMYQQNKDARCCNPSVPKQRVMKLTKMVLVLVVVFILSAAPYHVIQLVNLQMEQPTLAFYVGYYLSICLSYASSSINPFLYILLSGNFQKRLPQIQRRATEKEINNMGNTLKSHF
Chain of Sodium-dependent dopamine transporter (Q01959 whole entry): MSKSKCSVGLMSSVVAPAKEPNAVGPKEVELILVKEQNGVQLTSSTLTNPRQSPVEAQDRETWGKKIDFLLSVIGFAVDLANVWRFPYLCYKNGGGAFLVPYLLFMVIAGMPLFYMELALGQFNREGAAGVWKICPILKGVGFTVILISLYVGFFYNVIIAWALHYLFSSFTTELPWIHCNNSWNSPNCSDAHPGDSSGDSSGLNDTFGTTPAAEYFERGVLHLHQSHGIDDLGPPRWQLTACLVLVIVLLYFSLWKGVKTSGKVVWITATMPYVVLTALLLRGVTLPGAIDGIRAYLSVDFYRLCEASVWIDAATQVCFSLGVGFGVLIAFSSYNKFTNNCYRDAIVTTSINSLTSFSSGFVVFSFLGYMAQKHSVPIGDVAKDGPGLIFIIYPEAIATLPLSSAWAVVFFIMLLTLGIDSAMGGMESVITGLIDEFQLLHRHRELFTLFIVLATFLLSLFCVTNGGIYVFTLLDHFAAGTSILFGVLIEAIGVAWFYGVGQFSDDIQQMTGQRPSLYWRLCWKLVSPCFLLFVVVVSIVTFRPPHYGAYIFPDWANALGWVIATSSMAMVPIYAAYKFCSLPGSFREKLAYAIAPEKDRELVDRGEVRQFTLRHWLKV
Chain of 5-hydroxytryptamine receptor 2A (P28223 whole entry): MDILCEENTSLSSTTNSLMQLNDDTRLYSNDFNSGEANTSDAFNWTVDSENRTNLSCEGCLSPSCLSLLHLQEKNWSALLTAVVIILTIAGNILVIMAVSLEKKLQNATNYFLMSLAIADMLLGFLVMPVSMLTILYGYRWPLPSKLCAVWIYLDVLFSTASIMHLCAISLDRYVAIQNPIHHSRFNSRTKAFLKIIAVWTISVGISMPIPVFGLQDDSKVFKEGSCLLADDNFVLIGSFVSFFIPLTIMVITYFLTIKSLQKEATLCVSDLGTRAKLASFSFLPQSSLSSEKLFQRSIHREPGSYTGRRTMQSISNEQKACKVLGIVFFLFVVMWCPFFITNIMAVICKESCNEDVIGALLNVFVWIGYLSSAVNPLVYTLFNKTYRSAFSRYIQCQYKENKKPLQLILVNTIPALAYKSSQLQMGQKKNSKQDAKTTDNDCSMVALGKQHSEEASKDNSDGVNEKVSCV
Chain of D(3) dopamine receptor (P35462 whole entry): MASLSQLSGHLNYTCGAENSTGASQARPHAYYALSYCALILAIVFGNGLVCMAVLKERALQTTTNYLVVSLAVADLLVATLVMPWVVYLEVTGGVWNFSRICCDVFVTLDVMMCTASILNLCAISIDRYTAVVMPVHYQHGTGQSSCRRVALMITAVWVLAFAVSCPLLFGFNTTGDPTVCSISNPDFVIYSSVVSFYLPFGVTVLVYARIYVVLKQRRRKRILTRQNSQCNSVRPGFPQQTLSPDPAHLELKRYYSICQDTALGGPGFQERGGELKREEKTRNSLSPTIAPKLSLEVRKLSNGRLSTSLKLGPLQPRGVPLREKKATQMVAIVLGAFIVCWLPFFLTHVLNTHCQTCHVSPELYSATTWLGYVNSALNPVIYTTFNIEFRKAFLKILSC
Chain of Histamine H1 receptor (P35367 whole entry): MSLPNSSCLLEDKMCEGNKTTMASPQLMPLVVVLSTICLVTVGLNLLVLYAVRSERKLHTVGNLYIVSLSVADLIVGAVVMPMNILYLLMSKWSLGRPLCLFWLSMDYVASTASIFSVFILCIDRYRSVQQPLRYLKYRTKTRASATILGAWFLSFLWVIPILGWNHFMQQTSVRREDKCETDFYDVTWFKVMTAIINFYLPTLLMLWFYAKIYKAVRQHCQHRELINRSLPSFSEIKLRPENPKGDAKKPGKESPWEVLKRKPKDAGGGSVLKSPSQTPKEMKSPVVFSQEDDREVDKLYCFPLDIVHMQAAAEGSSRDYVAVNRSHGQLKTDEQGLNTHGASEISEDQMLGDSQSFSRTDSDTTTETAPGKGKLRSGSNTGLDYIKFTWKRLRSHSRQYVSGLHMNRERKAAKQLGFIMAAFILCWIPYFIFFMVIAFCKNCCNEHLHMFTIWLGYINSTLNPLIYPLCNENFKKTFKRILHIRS
Chain of D(1A) dopamine receptor (P21728 whole entry): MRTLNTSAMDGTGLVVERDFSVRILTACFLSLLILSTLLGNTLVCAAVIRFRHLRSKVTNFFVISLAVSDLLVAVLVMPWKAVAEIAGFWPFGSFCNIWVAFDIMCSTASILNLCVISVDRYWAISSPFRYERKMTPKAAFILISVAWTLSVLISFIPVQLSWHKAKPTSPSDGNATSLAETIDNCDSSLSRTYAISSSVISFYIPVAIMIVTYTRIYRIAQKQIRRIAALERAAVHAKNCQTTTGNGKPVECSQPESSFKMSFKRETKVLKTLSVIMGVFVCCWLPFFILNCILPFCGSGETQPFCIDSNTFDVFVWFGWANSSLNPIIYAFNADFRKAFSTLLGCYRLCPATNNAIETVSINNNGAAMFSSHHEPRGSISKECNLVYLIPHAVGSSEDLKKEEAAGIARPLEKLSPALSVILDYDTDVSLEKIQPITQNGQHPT
Chain of Histamine H2 receptor (P25021 whole entry): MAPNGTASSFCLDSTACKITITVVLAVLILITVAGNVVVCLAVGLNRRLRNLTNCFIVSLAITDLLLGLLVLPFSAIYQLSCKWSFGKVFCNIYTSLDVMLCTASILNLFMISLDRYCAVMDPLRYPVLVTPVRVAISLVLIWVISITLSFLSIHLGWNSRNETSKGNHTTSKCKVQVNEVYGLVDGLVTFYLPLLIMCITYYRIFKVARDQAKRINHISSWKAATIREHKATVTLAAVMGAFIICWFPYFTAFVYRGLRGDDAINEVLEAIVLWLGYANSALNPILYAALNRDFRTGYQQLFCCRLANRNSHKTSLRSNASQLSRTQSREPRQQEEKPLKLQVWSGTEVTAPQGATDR
Chain of 5-hydroxytryptamine receptor 1B (P28222 whole entry): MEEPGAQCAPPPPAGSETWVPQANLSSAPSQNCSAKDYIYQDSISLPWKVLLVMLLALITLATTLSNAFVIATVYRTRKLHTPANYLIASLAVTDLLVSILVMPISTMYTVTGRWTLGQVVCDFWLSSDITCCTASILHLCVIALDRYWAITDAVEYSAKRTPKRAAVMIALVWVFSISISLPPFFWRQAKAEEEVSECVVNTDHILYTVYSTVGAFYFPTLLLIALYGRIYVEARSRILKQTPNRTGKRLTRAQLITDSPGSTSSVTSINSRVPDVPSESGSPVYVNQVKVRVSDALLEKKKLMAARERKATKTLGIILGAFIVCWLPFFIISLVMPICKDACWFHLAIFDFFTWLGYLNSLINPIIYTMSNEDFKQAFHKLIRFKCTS

Row | IC50 [1] [nM] | IC50 [2] [nM] | inhibition [15] [%] | Structure (SMILES) | also measured
1 | > 10000 | 4700 |  | CCN1CCCC1CNc1cc(C)c2cc(NC(=O)COc3ccc(OC(F)(F)F)cc3)ccc2n1 (configuration not stated) | 
2 | 7100 | 4000 |  | Cc1cc(NCCCN(C)C)nc2ccc(NC(=O)COc3ccc(OC(F)(F)F)cc3)cc12 | 
3 |  | 1600 |  | Cc1cc(N2CCCNCC2)nc2ccc(NC(=O)/C=C/c3ccc(OC(F)(F)F)cc3)cc12 | 

Further lines, the compound ahead of its results:

Row | Structure (SMILES) | IC50 [1] [nM] | IC50 [2] [nM] | inhibition [15] [%] | also measured
4 | CNCCN(C)c1cc(C)c2cc(NC(=O)COc3ccc(Cl)cc3Cl)ccc2n1 |  | 770 |  | solubility kinetic ([3]; buffer): 100 µM (≈ 44.7 µg/mL)
5 | Cc1cc(N(C)CCN(C)C)nc2ccc(NC(=O)/C=C/c3ccc(OC(F)(F)F)cc3)cc12 |  |  |  | IC50 [4]: 800 nM; IC50 [5]: 900 nM; IC50 [6]: 10000 nM; IC50 [7]: 480 nM; IC50 [8]: 860 nM; IC50 [9]: 1300 nM; IC50 [10]: 1300 nM; IC50 [11]: 900 nM; IC50 [12]: 1900 nM; IC50 [13]: 2300 nM; IC50 [14]: > 10000 nM
6 | Cc1cc(N2CC3CC2CN3)nc2ccc(NC(=O)COc3ccc(OC(F)(F)F)cc3)cc12 (configuration not stated) | 6800 |  |  | solubility kinetic ([3]; PBS): 150 µM (≈ 70.9 µg/mL)
7 | Cc1cc(N2CCN(c3ncccn3)CC2)nc2ccc(NC(=O)COc3ccc(Cl)cc3Cl)cc12 |  |  | 41 | 
8 | CCN1CCN(c2cc(C)c3cc(NC(=O)/C=C/c4ccccc4OC(C)C)ccc3n2)CC1 |  |  | 41 | 
9 | COc1ccc(OC)c(/C=C/C(=O)Nc2ccc3nc(N4CCN(C)CC4)cc(C)c3c2)c1 |  |  | 47 | 
10 | Cc1cc(N(C)CCO)nc2ccc(NC(=O)COc3ccc(Cl)cc3Cl)cc12 | > 10000 | 5900 |  | solubility kinetic ([3]; PBS): 5 µM (≈ 2.17 µg/mL)
11 | Cc1cc(N(C)CCO)nc2ccc(NC(=O)/C=C/c3ccc(OC(F)(F)F)cc3)cc12 | 6400 | > 10000 |  | 
12 | Cc1cc(N2CCOCC2)nc2ccc(NC(=O)COc3ccc(OC(F)(F)F)cc3)cc12 | > 10000 | > 10000 |  | solubility kinetic ([3]; PBS): 25 µM (≈ 11.5 µg/mL)
13 | CCOc1ccc(/C=C/C(=O)Nc2ccc3nc(N4CCN(C)CC4)cc(C)c3c2)cc1OC |  |  | 52 | 
